MrgX1 antag: antagonists of human MrgX1 receptor, primary screen, HEK293 cells, Fluo-4 calcium flux | Mas-related G-protein coupled receptor member X1 (Homo sapiens), Q96LB2 | BAM8-22 antagonism; hits give low values | B-score at 10 µM | hit rate 1.3% among 310,000 | AID 588676, 2011;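 active means calcium-response B-score plate-corrected more than 3 library SD below zero, starting fluorescence within 5 deviations, no agonist response on first addition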;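 further: peak minus trough fluorescence over baseline after final BAM8-22 challenge near maximal dose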
Target sequence (Q96LB2 whole entry, looked up): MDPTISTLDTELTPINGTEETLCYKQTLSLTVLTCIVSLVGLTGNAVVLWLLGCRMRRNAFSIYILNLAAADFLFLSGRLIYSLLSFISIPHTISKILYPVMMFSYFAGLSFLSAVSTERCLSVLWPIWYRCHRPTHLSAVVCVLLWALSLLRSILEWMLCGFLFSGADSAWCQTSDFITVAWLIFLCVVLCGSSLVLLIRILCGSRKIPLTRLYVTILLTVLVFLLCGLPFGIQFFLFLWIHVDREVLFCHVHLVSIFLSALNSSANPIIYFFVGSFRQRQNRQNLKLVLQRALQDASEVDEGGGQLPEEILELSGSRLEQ
RGS4 block: RGS4 inhibitors, primary screen, cell-based, HEK293 M3R inducible RGS4, calcium flux | Fluo-4 calcium flux; hits give high values; triggered by carbachol at its EC20 | B-score at 10 µM | hit rate 0.45% among 310,000;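 active means B-score, a plate-corrected calcium signal, over three deviations above library mean, with baseline fluorescence within five deviations of library mean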;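 further: RGS4 expression induced by doxycycline in cells with stable M3 receptor; B-score is computed from the integrated fluorescence ratio over baseline after carbachol; higher B-score means a larger calcium signal and so more RGS4 inhibition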
Target sequence (P49798 whole entry, looked up): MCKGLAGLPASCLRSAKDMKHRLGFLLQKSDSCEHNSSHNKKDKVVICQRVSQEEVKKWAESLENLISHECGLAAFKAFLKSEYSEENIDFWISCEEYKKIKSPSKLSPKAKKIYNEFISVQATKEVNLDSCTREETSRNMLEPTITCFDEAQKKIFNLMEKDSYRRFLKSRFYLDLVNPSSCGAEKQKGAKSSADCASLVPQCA
MrgX1 ag: agonists of human MrgX1 receptor, primary screen, HEK293 cells, Fluo-4 calcium flux | Fluo-4 calcium fluorescence, agonist mode; hits give high values | B-score at 10 µM | hit rate 0.44% among 310,000;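 active means calcium response B-score plate-corrected fluorescence ratio at least 3 library SD, with starting fluorescence B-score inside 5 SD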
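Assay system: MrgX1-expressing HEK293 cells / Amount: fifteen thousand cells per well / Doses: test compound in the initial addition of three / Timing: cells plated overnight, dye loaded 0.5 h 37 °C, 0.5 h room temperature / Technique: kinetic calcium dye fluorescence, Fluo-4 NW / Control set: positive and negative controls per plate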
MrgX1 PAM: positive allosteric modulators of MrgX1, primary screen, HEK293 cells, Fluo-4 calcium flux. hit rate 0.63% among 310,000. Mas-related G-protein coupled receptor member X1 (Homo sapiens), Q96LB2. B-score at 10 µM. FDSS; hits give high values;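 active means plate-corrected calcium response at least 3 library SD above typical, normal starting fluorescence, not activating the receptor alone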;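 further: compound read alongside a low EC10 to EC30 dose of BAM8-22 agonist; peak minus trough fluorescence over baseline measured at the second addition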
RGS4 act: RGS4 potentiators or activators, primary screen, cell-based, HEK293 M3R inducible RGS4, calcium flux; AID 463111, 2010; B-score at 10 µM; hit rate 0.92% among 310,000; carbachol calcium flux Fluo4; hits give low values;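 active means B-score of the integrated calcium signal more than 4 SD below the library mean, with starting fluorescence not abnormally high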;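 further: negative B-score means reduced calcium response which marks RGS4 activation or potentiation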
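System – HEK293 FlpIn-TREx cells, stable M3R, doxycycline-inducible RGS4 · Reagent – ECmax carbachol challenge · Times – compound preincubation 20 min at room temperature before agonist · Technique – Fluo4 fluorescence kinetic imaging of calcium · Measure – B score of integrated Fluo4 ratio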
MrgX1 allo conf: MrgX1 positive allosteric modulators, duplicate retest, confirmation, HEK293 cells, Fluo-4 calcium flux. AID 602413, 2012. Fluo-4 calcium fluorescence, FDSS. hit rate 13% among 1,200. activation (ratio percentage), % at 10 µM. shares compounds with MrgX1 PAM;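 active means ratio at least 3 SD above the weak peptide control, stable starting fluorescence, no direct agonism earlier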;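 further: compound followed by low BAM8-22 agonist challenge near EC20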
HEK293 Ca flux: nonspecific calcium signal in parental HEK293, confirmation, counter-screen for MrgX1 antagonist project, parental HEK293 cells, Fluo-4 calcium flux. shares compounds with MrgX1 antag. Fluo-4 calcium fluorescence, FDSS. fluorescence ratio F(max-min)/F0 at 10 µM. hit rate 2% among 4,000. AID 624111, 2012;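 active means duplicate-averaged calcium fluorescence ratio at least three times the standard deviation of buffer wells, a nonspecific response in parental cells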
HEK293 Ca counter: calcium response in parental HEK293 cells, primary screen, counter-screen for MrgX1 allosteric activator project, cell-based, Fluo-4 calcium flux, duplicate; shares compounds with MrgX1 antag; Fluo-4 fluorescence ratio; hits give high values; fluorescence ratio F(max-min)/F0 at 10 µM; hit rate 0.4% among 4,000; AID 624114, 2012;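 active means calcium fluorescence ratio, averaged over duplicates, at least 3 SD of the buffer-well ratio, meaning a nonspecific response in receptor-free cells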;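 further: untransfected parental HEK293 lacking MrgX1 used as counterscreen for MrgX1 allosteric activators; fluorescence change taken during the second addition on a kinetic imager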
HEK293 Ca cntr2: calcium response in parental HEK293 cells, primary screen, counter-screen for MrgX1 agonist project, cell-based, Fluo-4 calcium flux, duplicate, agonist mode | shares compounds with MrgX1 antag | Fluo-4 calcium fluorescence (FDSS); hits give high values | fluorescence ratio F(max-min)/F0 at 10 µM | hit rate 8.7% among 4,000 | AID 624115, 2012;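 active means calcium fluorescence ratio at least three times the spread of buffer wells, meaning a non-specific response in parental cells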
Of the large screens only hits and unclear results are named; the others gave an inactive call (follow-up assays come after a bar, where shown). Shown are actives, neighbours in structure and some others; about 3.5% of the full set was active somewhere.

CCOc1ccccc1NC(=O)CSc1ccccc1	MrgX1 PAM 6.91 | MrgX1 allo conf inactive | HEK293 Ca flux inactive | HEK293 Ca counter inactive | HEK293 Ca cntr2 inactive
Cc1ccc(-c2ccc(SCC(=O)Nc3cc(C)on3)nn2)cc1	none
C=CCNC(=S)Nc1ccc(OC)c(S(=O)(=O)N2CCOCC2)c1	MrgX1 PAM 8.7 | MrgX1 allo conf inactive | HEK293 Ca flux inactive | HEK293 Ca counter inactive | HEK293 Ca cntr2 inactive
Cc1ccc(-n2c(C)c3c(C)nnc(C)c3c2C)cc1N	MrgX1 PAM 22.2 | MrgX1 allo conf inactive | HEK293 Ca flux inactive | HEK293 Ca counter inactive | HEK293 Ca cntr2 inactive
Clc1cccc2c1Sc1ccccc1CC2N1CCNCC1 (stereo not given)	MrgX1 PAM 14 | MrgX1 allo conf inactive | HEK293 Ca flux inactive | HEK293 Ca counter inactive | HEK293 Ca cntr2 inactive
Cc1ccc(-c2c[n+](CC(=O)OCc3ccccc3)c3n2CCC3)cc1	none
CN1C(=O)C(c2ccccc2[N+](=O)[O-])C(=O)c2ccccc21 (stereo not given)	none
Cc1ccc(-c2c(C(=O)N/N=C/c3ccsc3)nnn2-c2nonc2N)cc1	none
O=[N+]([O-])c1ccc(N/N=C/c2cccs2)nc1	none
Clc1ccc(-c2nc(N3CCCCC3)nc3ccccc23)cc1	none
CC(C)c1ccc(C(=O)NCCCN2CCOCC2)cc1	none
Cc1ccc(-c2nc3cc(N)ccc3o2)cc1	none
Cc1ccc(-c2nc(NC(=O)c3cc(C(C)(C)C)nn3C)sc2C)cc1Cl	none
O=c1[nH]c(NCCO)nc2c1C1(CCCCC1)Cc1ccccc1-2	none (no result: RGS4 block, RGS4 act)
O=C(CCc1ccccc1)Nc1nc2n(n1)C(c1ccc(Cl)cc1)CC(=O)N2 (stereo not given)	none
N#CC(C#N)=C(Nc1ccc(F)cc1)SCc1cccc(Br)c1	none
COc1ccc(OC)c2sc(N(CCN(C)C)C(=O)c3cc(Cl)sc3Cl)nc12	MrgX1 PAM 21 | MrgX1 allo conf inactive | HEK293 Ca flux inactive | HEK293 Ca counter inactive | HEK293 Ca cntr2 inactive
COc1cc(/C=C2\SC(=S)N(NC(=O)c3ccc(O)cc3)C2=O)ccc1O	none
CCS(=O)(=O)c1nn2c(N)c(/C=C3/C=CC(=O)C(OC)=C3)c(=O)nc2s1	MrgX1 PAM 27.8 | MrgX1 allo conf inactive | HEK293 Ca flux inactive | HEK293 Ca counter inactive | HEK293 Ca cntr2 62.9
CC(C)(C(=O)c1ccccc1)/[N+]([O-])=C/c1ccc(Br)cc1	none
CCOC(=O)C1=C(C)NC(=O)CC1c1cc(OC)c(OC)cc1Br (stereo not given)	MrgX1 PAM 15 | MrgX1 allo conf inactive | HEK293 Ca flux inactive | HEK293 Ca counter inactive | HEK293 Ca cntr2 inactive
Nc1ccc(C(=O)N2CCN(S(=O)(=O)c3ccc4c(c3)OCCO4)CC2)cc1[N+](=O)[O-]	none
COc1ccc(C(=O)Nc2c(Cl)cc(Cl)cc2C(=O)N2CCOCC2)cc1	none
Cc1ccc(S(=O)(=O)N2CCOCC2)cc1NC(=O)COC(=O)c1cc(=O)[nH]c2ccccc12	MrgX1 PAM 9.8 | MrgX1 allo conf inactive | HEK293 Ca flux inactive | HEK293 Ca counter inactive | HEK293 Ca cntr2 inactive
CC(=O)Nc1cccc(C(=O)OCC(=O)Nc2c(C)nn(-c3ccccc3)c2C)c1	none
CC(C)S(=O)(=O)c1cnc(N2CCOCC2)nc1N	MrgX1 PAM 16 | MrgX1 allo conf inactive | HEK293 Ca flux inactive | HEK293 Ca counter inactive | HEK293 Ca cntr2 inactive
Cc1ccccc1Nc1ncnc2c1cnn2-c1ccccc1	MrgX1 PAM 11.5 | MrgX1 allo conf inactive | HEK293 Ca flux inactive | HEK293 Ca counter inactive | HEK293 Ca cntr2 inactive
Cc1nn(C)c(C)c1S(=O)(=O)NC1CCCC1	none
O=C(CN1C(=O)c2cccc3cccc1c23)NC1CCCC1	none
O=C(O)CCSc1ccccn1	none
CCOC(=O)c1c(-c2ccsc2)csc1N	MrgX1 PAM 8.6 | MrgX1 allo conf inactive | HEK293 Ca flux inactive | HEK293 Ca counter inactive | HEK293 Ca cntr2 inactive
CCCc1cc(C(=O)Nc2ccc(C(=O)c3ccccc3)cc2)n(C)n1	none
Cc1ccc(-c2csc(NC(=O)c3cc([N+](=O)[O-])ccc3N3CCOCC3)n2)cc1	none
COc1ccccc1OCC(=O)OCC(=O)Nc1sccc1C(N)=O	none
Cc1sc2ncnc(N3CCCCC3)c2c1C	MrgX1 PAM 6.8 | MrgX1 allo conf inactive | HEK293 Ca flux inactive | HEK293 Ca counter inactive | HEK293 Ca cntr2 inactive
Cc1ccc(S(=O)(=O)Nc2c(C)nc3nc(C)[nH]n3c2=O)c(C)c1	none
O=C(Nc1cccc(Cl)c1)c1ccc2ncsc2c1	MrgX1 PAM 7.69 | MrgX1 allo conf inactive | HEK293 Ca flux inactive | HEK293 Ca counter inactive | HEK293 Ca cntr2 inactive
COC(Cc1n[nH]c(=S)n1-c1ccc(Cl)cc1)OC	none
Cc1ccc(C(=O)c2cn[nH]c2-c2cc(Cl)ccc2O)cc1	MrgX1 PAM 11 | MrgX1 allo conf inactive | HEK293 Ca flux inactive | HEK293 Ca counter inactive | HEK293 Ca cntr2 inactive
C=C(C)COc1ccc(-c2[nH]ncc2-c2ccccc2)c(O)c1	MrgX1 PAM 16 | MrgX1 allo conf 14% | HEK293 Ca flux inactive | HEK293 Ca counter inactive | HEK293 Ca cntr2 inactive
O=C(COc1ccc(Cl)cc1Cl)NCCC1=CCCCC1	MrgX1 PAM 16.4 | MrgX1 allo conf 5.0% | HEK293 Ca flux inactive | HEK293 Ca counter inactive | HEK293 Ca cntr2 inactive
O=C(CCl)Nc1cccc(Oc2cnccn2)c1	none

Bioassay records as filed in PubChem.
